pIC50: −log10 of the molar value. ≈ marks a conversion by molar mass, not a printed value. Calls of active or inactive are those of the source. No cut-off for these calls is given here.
Tests used:
[1] = test system: Mycobacterium tuberculosis; experiment: Antimycobacterial activity against Mycobacterium tuberculosis over expressing TopA after 5 days by standard microdilution method; format: functional; conditions: 120 h
[2] = test system: Mycobacterium tuberculosis; experiment: Antimycobacterial activity against Mycobacterium tuberculosis over expressing InhA after 5 days by standard microdilution method; format: functional; conditions: 120 h
[3] = test system: Mycobacterium tuberculosis; experiment: Antimycobacterial activity against Mycobacterium tuberculosis over expressing DprE1 after 5 days by standard microdilution method; format: functional; conditions: 120 h
[4] = Cytotoxicity against human A549 cells after 72 hrs by resazurin based fluorescence assay; format: cell-based; conditions: read-out: MIC
Summary of the method: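 Cytotoxicity read as MMIC, the MIC on the A549 cell line.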

[5] = Permeability of the compound from apical to basolateral side in human Caco2 cells; format: ADME, cell-based; conditions: Caco-2, read-out: permeability
[6] = test system: Mycobacterium tuberculosis; experiment: Antimycobacterial activity against Mycobacterium tuberculosis H37Rv after 5 days by standard microdilution method; format: functional; conditions: 120 h
Adenosine receptor A1 = target: T1, Adenosine receptor A1 (Homo sapiens, UniProt P30542); experiment: Inhibition of adenosine A1 receptor (unknown origin)
T1 sequence (P30542 whole entry): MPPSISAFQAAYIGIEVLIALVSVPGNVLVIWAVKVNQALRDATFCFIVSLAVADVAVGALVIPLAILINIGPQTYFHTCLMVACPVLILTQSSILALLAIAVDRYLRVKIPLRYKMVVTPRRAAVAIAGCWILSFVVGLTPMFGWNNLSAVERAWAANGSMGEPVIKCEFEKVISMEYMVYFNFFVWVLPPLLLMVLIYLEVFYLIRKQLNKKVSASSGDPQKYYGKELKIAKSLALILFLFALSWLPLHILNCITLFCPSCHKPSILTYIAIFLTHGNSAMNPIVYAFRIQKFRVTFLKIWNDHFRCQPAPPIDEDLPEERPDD
Summary of the method: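 Secondary pharmacology panel of binding, enzyme and functional assays covering 24 molecular targets. Activity recorded as a defined Ki/IC50/EC50.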

[7] = target: Voltage-gated inwardly rectifying potassium channel KCNH2 (Homo sapiens, UniProt Q12809); experiment: Inhibition of human ERG by medium-throughput electrophysiology
[8] = Fraction unbound in human plasma at 20 uM after 18 hrs by equilibrium dialysis method; format: ADME, cell-free
Cytochrome P450 2C9 = Cytochrome P450 2C9 (Homo sapiens, UniProt P11712); experiment: Inhibition of CYP2C9 (unknown origin); format: ADME
Summary of the method: (§1)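 CYP inhibition IC50 measured on isoforms CYP3A4, CYP2D6, CYP2C9, CYP2C19 and CYP1A2.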

Cytochrome P450 3A4 = Cytochrome P450 3A4 (Homo sapiens, UniProt P08684); experiment: Inhibition of CYP3A4 (unknown origin); format: ADME; summary of the method: as §1
Cytochrome P450 2D6 = Cytochrome P450 2D6 (Homo sapiens, UniProt P10635); experiment: Inhibition of CYP2D6 (unknown origin); format: ADME; summary of the method: as §1
Cytochrome P450 2C19 = Cytochrome P450 2C19 (Homo sapiens, UniProt P33261); experiment: Inhibition of CYP2C19 (unknown origin); format: ADME; summary of the method: as §1
[9] = Octanol-water partition coefficient, log D of the compound by shake-flask method; format: physicochemical
Cytochrome P450 1A2 = target: T2, Cytochrome P450 1A2 (Homo sapiens, UniProt P05177); experiment: Inhibition of CYP1A2 (unknown origin); format: ADME; summary of the method: as §1
T2 sequence (P05177 whole entry): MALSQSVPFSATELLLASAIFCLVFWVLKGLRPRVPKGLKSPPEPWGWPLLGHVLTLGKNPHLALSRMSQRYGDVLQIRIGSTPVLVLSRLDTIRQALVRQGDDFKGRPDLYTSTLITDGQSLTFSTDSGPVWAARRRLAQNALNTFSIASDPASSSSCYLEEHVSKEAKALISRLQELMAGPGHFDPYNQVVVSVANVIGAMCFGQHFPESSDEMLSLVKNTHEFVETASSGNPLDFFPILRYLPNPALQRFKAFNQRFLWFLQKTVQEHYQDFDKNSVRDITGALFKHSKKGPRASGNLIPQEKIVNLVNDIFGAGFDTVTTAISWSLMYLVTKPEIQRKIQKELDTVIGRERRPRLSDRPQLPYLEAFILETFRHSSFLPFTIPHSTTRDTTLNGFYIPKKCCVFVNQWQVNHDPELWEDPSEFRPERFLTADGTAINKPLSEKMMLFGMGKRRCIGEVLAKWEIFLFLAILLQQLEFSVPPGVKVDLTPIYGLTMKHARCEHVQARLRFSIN

[10] = Intrinsic clearance in human liver microsomes at 1 uM up to 30 mins by LC-MS/MS analysis; format: ADME; conditions: read-out: CLH
[11] = Inhibition of Mycobacterium smegmatis recombinant DprE1 using farnesylphosphoryl-beta-D-ribofuranose as substrate assessed as conversion of amplex red to resorufin after 30 mins; parameters: species or system Mycolicibacterium smegmatis
Summary of the method: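 Msm DprE1 (thioredoxin-6His fusion of Msm Rv3790) at 75 nM, preincubated 30 min with 10 μM FAD. Buffer: 50 mM glycylglycine pH 8.5, 200 mM potassium glutamate, 0.002% Brij-35, 2% DMSO, 25 °C. Started with 300 μM farnesylphosphoryl-β-D-ribofuranose, 0.01 mg/mL HRP and 50 μM Amplex Red.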

[12] = Permeability of the compound from basolateral to apical side in human Caco2 cells; format: ADME, cell-based; conditions: Caco-2, read-out: permeability
[13] = Solubility of the compound in 0.1 M phosphate buffer at pH 7.4 after 24 hrs by UV and MS analysis; format: physicochemical
[14] = Intrinsic clearance in rat cryopreserved hepatocytes assessed per 10^6 cells at 1 uM up to 120 mins by LC-MS/MS analysis; format: ADME, cell-based, Hepatocyte; conditions: read-out: CLH
[15] = Inhibition of Mycobacterium smegmatis DprE1 Y321H mutant using farnesylphosphoryl-beta-D-ribofuranose as substrate assessed as conversion of amplex red to resorufin after 30 mins; parameters: species or system Mycolicibacterium smegmatis
Summary of the method: (§2)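 Recombinant M. smegmatis DprE1 (thioredoxin-6His fusion), wild type or Y321H, 75 nM. Enzyme was preincubated 30 min in FAD assay mix: 50 mM glycylglycine pH 8.5, 200 mM potassium glutamate, 10 μM FAD, 0.002% Brij-35, 2% DMSO. Reaction was started with 300 μM farnesylphosphoryl-β-D-ribofuranose, 0.01 mg/mL HRP and 50 μM amplex red at 25 °C.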

[16] = test system: Mycolicibacterium smegmatis; experiment: Ratio of IC50 for Mycobacterium smegmatis DprE1 Y321H mutant to IC50 for Mycobacterium smegmatis recombinant wild type DprE1; summary of the method: as §2
[17] = test system: Mycobacterium tuberculosis; experiment: Antimycobacterial activity against Mycobacterium tuberculosis H37Rv under hypoxic condition after 6 days by resazurin assay; format: functional
Haemophilus influenzae [18] = experiment: Antimicrobial activity against Haemophilus influenzae ARC446 at 100 uM; format: functional, organism-based
Summary of the method: (§3)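 Nonmycobacterial panel of Candida albicans, Gram-negative and Gram-positive pathogens.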

Staphylococcus aureus = experiment: Antimicrobial activity against Staphylococcus aureus ARC517 at 100 uM; format: functional, organism-based; summary of the method: as §3
Candida albicans = experiment: Antimicrobial activity against Candida albicans ARC527 at 100 uM; format: functional, organism-based; summary of the method: as §3
Streptococcus pneumoniae = experiment: Antimicrobial activity against Streptococcus pneumoniae ARC548 at 100 uM; format: functional, organism-based; summary of the method: as §3
[19] = test system: Mycolicibacterium smegmatis; experiment: Antimicrobial activity against Mycobacterium smegmatis mc2155 at 100 uM; format: functional, organism-based; conditions: str. MC2 155
Escherichia coli [20] = experiment: Antimicrobial activity against Escherichia coli ARC524 at 100 uM; format: functional, organism-based; summary of the method: as §3
Pseudomonas aeruginosa [21] = experiment: Antimicrobial activity against Pseudomonas aeruginosa ARC545 at 100 uM; format: functional, organism-based; summary of the method: as §3
Pseudomonas aeruginosa [22] = experiment: Antimicrobial activity against Pseudomonas aeruginosa ARC546 at 100 uM; format: functional, organism-based; summary of the method: as §3
Klebsiella pneumoniae = experiment: Antimicrobial activity against Klebsiella pneumoniae ARC1865 at 100 uM; format: functional, organism-based; summary of the method: as §3
Haemophilus influenzae [23] = experiment: Antimicrobial activity against Haemophilus influenzae ARC158 at 100 uM; format: functional, organism-based; summary of the method: as §3
[24] = test system: Mycolicibacterium smegmatis; experiment: Antimicrobial activity against Mycobacterium smegmatis ATCC 607 at 100 uM; format: functional, organism-based
Escherichia coli [25] = experiment: Antimicrobial activity against Escherichia coli ARC523 at 100 uM; format: functional, organism-based; summary of the method: as §3
[26] = test system: Mycobacterium tuberculosis; experiment: Antimycobacterial activity against Mycobacterium tuberculosis over expressing PimA after 5 days by standard microdilution method; format: functional; conditions: 120 h

Sequence of Cytochrome P450 2C9 (P11712 whole entry, canonical isoform): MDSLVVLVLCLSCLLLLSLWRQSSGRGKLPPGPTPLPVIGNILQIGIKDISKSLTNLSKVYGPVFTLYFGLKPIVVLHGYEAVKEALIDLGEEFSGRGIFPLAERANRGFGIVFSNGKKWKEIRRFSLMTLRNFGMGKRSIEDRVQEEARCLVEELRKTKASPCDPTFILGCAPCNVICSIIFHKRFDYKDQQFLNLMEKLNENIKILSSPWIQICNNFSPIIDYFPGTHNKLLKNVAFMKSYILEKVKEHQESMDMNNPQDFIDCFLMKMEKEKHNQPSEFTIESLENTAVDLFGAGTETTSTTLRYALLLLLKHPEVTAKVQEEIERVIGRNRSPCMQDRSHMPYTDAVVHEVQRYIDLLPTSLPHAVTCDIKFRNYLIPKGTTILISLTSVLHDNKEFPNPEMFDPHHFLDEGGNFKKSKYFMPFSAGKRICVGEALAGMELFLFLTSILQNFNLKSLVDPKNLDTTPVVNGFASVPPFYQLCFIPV
Sequence of Cytochrome P450 3A4 (P08684 whole entry): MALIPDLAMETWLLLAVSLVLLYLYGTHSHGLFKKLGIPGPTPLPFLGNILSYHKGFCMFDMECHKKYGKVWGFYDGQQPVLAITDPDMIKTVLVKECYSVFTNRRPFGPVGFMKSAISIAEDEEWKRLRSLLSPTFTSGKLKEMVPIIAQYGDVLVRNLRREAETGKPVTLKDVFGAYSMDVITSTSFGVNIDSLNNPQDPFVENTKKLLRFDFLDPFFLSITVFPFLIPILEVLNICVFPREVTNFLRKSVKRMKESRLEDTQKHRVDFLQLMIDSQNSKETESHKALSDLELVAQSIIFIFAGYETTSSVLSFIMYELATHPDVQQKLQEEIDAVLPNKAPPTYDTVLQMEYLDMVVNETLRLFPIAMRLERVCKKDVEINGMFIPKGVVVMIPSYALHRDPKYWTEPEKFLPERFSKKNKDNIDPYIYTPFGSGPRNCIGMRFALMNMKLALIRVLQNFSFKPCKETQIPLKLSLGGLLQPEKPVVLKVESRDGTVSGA
Sequence of Voltage-gated inwardly rectifying potassium channel KCNH2 (Q12809 whole entry): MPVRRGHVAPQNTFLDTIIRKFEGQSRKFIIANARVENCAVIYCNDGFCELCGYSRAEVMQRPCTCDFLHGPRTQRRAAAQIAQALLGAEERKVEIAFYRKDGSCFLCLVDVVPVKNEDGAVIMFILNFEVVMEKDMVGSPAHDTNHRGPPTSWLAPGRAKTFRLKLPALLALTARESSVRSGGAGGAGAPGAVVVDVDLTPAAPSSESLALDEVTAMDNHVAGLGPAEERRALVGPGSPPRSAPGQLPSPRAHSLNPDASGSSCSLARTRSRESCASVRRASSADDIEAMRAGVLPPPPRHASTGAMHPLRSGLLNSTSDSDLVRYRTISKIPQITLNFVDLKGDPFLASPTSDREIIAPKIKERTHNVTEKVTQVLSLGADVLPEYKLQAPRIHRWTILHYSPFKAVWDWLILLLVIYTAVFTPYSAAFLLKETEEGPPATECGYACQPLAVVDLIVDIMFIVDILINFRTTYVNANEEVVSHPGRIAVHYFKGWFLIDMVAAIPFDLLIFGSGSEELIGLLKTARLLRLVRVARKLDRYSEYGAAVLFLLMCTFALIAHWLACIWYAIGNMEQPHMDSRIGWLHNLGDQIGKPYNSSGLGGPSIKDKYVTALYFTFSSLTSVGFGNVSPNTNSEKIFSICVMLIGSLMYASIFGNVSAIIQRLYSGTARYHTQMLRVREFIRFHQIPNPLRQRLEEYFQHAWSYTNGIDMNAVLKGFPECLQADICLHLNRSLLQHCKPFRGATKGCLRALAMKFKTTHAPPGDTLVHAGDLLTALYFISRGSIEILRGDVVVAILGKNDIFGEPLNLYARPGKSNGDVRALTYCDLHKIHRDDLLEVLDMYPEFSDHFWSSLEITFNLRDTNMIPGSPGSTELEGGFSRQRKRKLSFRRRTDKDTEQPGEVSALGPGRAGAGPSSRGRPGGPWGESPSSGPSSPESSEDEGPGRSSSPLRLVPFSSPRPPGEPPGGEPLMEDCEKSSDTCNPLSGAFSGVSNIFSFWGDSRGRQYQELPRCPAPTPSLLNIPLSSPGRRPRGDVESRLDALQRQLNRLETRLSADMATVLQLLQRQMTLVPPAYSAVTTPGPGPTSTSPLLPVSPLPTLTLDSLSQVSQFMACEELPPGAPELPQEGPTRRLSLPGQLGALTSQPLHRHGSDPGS
Sequence of Cytochrome P450 2D6 (P10635 whole entry): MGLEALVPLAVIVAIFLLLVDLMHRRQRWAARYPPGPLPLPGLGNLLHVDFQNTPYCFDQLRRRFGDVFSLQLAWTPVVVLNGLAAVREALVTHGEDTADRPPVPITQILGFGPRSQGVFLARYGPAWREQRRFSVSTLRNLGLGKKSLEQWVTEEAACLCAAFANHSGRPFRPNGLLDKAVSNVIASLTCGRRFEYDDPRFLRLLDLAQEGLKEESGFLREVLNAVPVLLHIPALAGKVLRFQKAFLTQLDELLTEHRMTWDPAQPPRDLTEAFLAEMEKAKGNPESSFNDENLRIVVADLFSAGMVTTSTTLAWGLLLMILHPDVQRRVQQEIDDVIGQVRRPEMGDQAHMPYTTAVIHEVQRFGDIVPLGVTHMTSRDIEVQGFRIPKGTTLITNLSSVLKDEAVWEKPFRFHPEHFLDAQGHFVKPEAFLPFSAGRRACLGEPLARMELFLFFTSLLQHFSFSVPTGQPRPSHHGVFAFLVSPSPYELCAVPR
Sequence of Cytochrome P450 2C19 (P33261 whole entry): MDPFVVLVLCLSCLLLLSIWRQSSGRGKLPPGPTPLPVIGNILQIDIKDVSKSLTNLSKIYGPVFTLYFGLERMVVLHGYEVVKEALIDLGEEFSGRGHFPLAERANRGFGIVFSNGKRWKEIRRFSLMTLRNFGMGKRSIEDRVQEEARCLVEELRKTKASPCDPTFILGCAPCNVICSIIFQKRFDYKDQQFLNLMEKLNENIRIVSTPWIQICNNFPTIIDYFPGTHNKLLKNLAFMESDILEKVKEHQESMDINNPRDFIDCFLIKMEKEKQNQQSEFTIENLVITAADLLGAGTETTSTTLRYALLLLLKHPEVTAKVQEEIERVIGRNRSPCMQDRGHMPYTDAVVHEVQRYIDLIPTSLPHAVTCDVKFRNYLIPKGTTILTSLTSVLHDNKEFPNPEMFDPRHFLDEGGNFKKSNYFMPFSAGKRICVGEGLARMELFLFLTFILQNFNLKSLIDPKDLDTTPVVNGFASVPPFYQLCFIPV

SMILES	MIC [1] [µM]	MIC [2] [µM]	MIC [3] [µM]	MIC [6] [µM]	pIC50 [11]	Activity [17]	Activity (Haemophilus influenzae [18])	Activity (Staphylococcus aureus)	Activity (Candida albicans)	Activity (Streptococcus pneumoniae)	Activity [19]	Activity (Escherichia coli [20])	Activity (Pseudomonas aeruginosa [21])	Activity (Pseudomonas aeruginosa [22])	Activity (Klebsiella pneumoniae)	Activity (Haemophilus influenzae [23])	Activity [24]	Activity (Escherichia coli [25])	MIC [26] [µM]	other results
COc1c(N2C[C@@H]3CCCN[C@@H]3C2)c(F)cc2c(=O)c(C(=O)O)cn(C3CC3)c12 [MOXIFLOXACIN]	0.31 (≈ 0.124 µg/mL)	0.16 (≈ 0.0642 µg/mL)	0.08 (≈ 0.0321 µg/mL)	–	–	–	–	–	–	–	–	–	–	–	–	–	–	–	–	–
Cc1onc(C(=O)N2[C@@H]3CC[C@H]2C[C@@H](Nc2cc(=O)n(C)c4cc(F)c(F)cc24)C3)c1C	–	–	–	0.12 (≈ 0.0531 µg/mL)	7.77	–	–	–	–	–	–	–	–	–	–	–	–	–	–	MCC at 72 h [4]: > 50 µM; Papp A→B [5]: 23 ×10⁻⁶ cm/s; pIC50 (Adenosine receptor A1): 5.10; pIC50 [7]: 4.80; fraction unbound at 18 h, 20 µM [8]: 0.03; INH (Cytochrome P450 2C9): > 30 µM; INH (Cytochrome P450 3A4): > 30 µM; INH (Cytochrome P450 2D6): > 30 µM; INH (Cytochrome P450 2C19): > 30 µM; logD [9]: 2.8; INH (Cytochrome P450 1A2): > 30 µM; microsomal CLint at 1 µM [10]: 107 µL/min/mg; Papp B→A [12]: 13 ×10⁻⁶ cm/s; solubility at 24 h [13]: 6 µM (≈ 2.65 µg/mL); hepatocyte CLint at 1 µM [14]: 56 µL/min/1e6 cells
C[C@H]1C[C@H](Nc2cc(=O)[nH]c3cc(F)c(F)cc23)CCN1C(=O)c1cnn(C)c1Cl	–	–	12.5 (≈ 5.45 µg/mL)	0.39 (≈ 0.17 µg/mL)	7.68	inactive	–	–	–	–	–	–	–	–	–	–	–	–	–	pIC50 [15]: 5.99; fold change (FC) [16]: 47
CCn1c(=O)cc(NC2CCN(C(=O)c3cnn(C)c3Cl)CC2)c2ccccc21	–	–	–	> 100	< 4.00	inactive	inactive	inactive	inactive	inactive	inactive	inactive	inactive	inactive	inactive	inactive	inactive	inactive	–	–
C[C@H]1COC2(CCN(c3nc(=O)c4cc(C(F)(F)F)cc([N+](=O)[O-])c4s3)CC2)O1 [BTZ-043]	0.012 (≈ 0.00518 µg/mL)	0.003 (≈ 0.00129 µg/mL)	12.5 (≈ 5.39 µg/mL)	0.003 (≈ 0.00129 µg/mL)	–	–	–	–	–	–	–	–	–	–	–	–	–	–	0.003 (≈ 0.00129 µg/mL)	–
COc1nc2ccc(Br)cc2cc1[C@@H](c1ccccc1)[C@@](O)(CCN(C)C)c1cccc2ccccc12 [BEDAQUILINE]	0.8 (≈ 0.444 µg/mL)	1.6 (≈ 0.889 µg/mL)	1.6 (≈ 0.889 µg/mL)	0.78 (≈ 0.433 µg/mL)	–	–	–	–	–	–	–	–	–	–	–	–	–	–	0.8 (≈ 0.444 µg/mL)	–
Cn1cc(C(=O)N2CCC(Nc3cc(=O)[nH]c4ccccc34)CC2)cn1	–	–	–	140 (≈ 49.2 µg/mL)	5.66	inactive	inactive	inactive	inactive	inactive	inactive	inactive	inactive	inactive	inactive	inactive	inactive	inactive	–	–
Cc1c(C(=O)N2CCC(Nc3cc(=O)[nH]c4ccccc34)CC2)cnn1C	–	–	–	6.2 (≈ 2.27 µg/mL)	6.68	inactive	inactive	inactive	inactive	inactive	inactive	inactive	inactive	inactive	inactive	inactive	inactive	inactive	–	–
CC(C)n1ncc(C(=O)N2CCC(Nc3cc(=O)[nH]c4ccccc34)CC2)c1Cl	–	–	–	100 (≈ 41.4 µg/mL)	5.15	inactive	inactive	inactive	inactive	inactive	inactive	inactive	inactive	inactive	inactive	inactive	inactive	inactive	–	–
CO[C@H]1/C=C/O[C@@]2(C)Oc3c(C)c(O)c4c(O)c(c(/C=N/N5CCN(C)CC5)c(O)c4c3C2=O)NC(=O)/C(C)=C\C=C\[C@H](C)[C@H](O)[C@@H](C)[C@@H](O)[C@@H](C)[C@H](OC(C)=O)[C@@H]1C [RIFAMPIN]	0.03 (≈ 0.0247 µg/mL)	0.01 (≈ 0.00823 µg/mL)	0.01 (≈ 0.00823 µg/mL)	0.01 (≈ 0.00823 µg/mL)	–	–	–	–	–	–	–	–	–	–	–	–	–	–	0.004 (≈ 0.00329 µg/mL)	–
NNC(=O)c1ccncc1 [ISONIAZID]	0.45 (≈ 0.0617 µg/mL)	> 7.25	0.22 (≈ 0.0302 µg/mL)	0.45 (≈ 0.0617 µg/mL)	–	–	–	–	–	–	–	–	–	–	–	–	–	–	0.22 (≈ 0.0302 µg/mL)	–
